Screens as filed in PubChem BioAssay.
MLLE-PAM2 inh: inhibitors of microRNA-mediated deadenylation, human PABP1 MLLE binding; P11940; GST-MLLE / FITC-PAM2 fluorescence polarization; inhibition, % at 20 µM; 0.36% of 360,000 active; in the data active = inhibition above about 35%, passing the limit was not always enough;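 note: plate controls were DMSO wells with GST-MLLE for no effect and wells lacking GST-MLLE protein for full effect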
RBBP9 inh: inhibitors of human serine hydrolase RBBP9. O75884. recombinant RBBP9, FP-Rh probe fluorescence polarization. inhibition, % at 7.94 µM. 0.2% of 220,000 active. AID 1515;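 active = inhibition above the campaign mean of all tested compounds plus 3 SD, cut at about 14% in these data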;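 note: plate controls were DMSO wells with RBBP9 for no effect and wells lacking RBBP9 protein for full effect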
Target sequence (O75884 whole entry, looked up): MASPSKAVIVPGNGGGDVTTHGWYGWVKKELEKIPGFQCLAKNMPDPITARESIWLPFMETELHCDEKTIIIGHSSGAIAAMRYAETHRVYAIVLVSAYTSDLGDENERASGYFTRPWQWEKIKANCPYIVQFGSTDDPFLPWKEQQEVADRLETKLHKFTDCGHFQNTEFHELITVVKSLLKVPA
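Test system: recombinant human RBBP9; Timing: 30 min then 45 min, 25 °C; Detection: fluorescence polarization; Control set: RBBP9 with DMSO as uninhibited control, no-protein wells as full inhibition; Compound dosing: one concentration, 7.94 µM nominal, 0.794% DMSO; Probe or stimulus: FP-Rh activity-based probe, 375 nM before mixing.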
TCR-CD3 inh: human TCR-CD3 binding inhibition | 0.37% of 360,000 active | TAMRA-labeled TCR probe fluorescence, biochemical | AID 651800 | inhibition, % at 9.4 µM; in the data active = inhibition above about 19%;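 note: recombinant mutant TCR 2C K166C tagged with TAMRA read by polarization; 0% = receptor in buffer alone and 100% = receptor with positive control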
PABP FP inh: PABP-poly(A) binding inhibition. P11940. PABP-poly(A) RNA binding, fluorescence polarization. calls only at 35 µM. 1% of 290,000 active;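 note: calls also rest on retests at 20 µM and on dose response follow-up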
eIF4H inh: inhibitors of RNA binding by human eIF4H; inhibition, % at 35 µM; eIF4H fluorescence polarization binding assay; AID 2012; 0.94% of 290,000 active; Q15056;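 note: calls also rest on retests at 20 µM and on dose response follow-up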
BSA probe FL: counter-screen for TCR-CD3 interaction inhibitors: BSA probe. shares compounds with TCR-CD3 inh. TAMRA-labeled BSA probe fluorescence counterscreen. inhibition, % at 9.4 µM. 10% of 1,200 active; in the data active = inhibition above about 23%;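 note: 0% = buffer low control and 100% = reference high control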
TCR-CD3 conf: TCR-CD3 interaction inhibition, confirmation; TAMRA-labeled TCR probe fluorescence binding assay; inhibition, % at 9.4 µM; AID 652036; shares compounds with TCR-CD3 inh; 48% of 1,200 active; in the data active = inhibition above about 19%
* marks the source's active call; other numbers are inactive results; i = inactive; u = inconclusive; x = not tested or not shown; + = active, no number. The list is not random: actives were taken first. Their share in the collection is about 1.6%. Unless noted, the rule behind the calls is not given here.

SMILES | MLLE-PAM2 inh | RBBP9 inh | TCR-CD3 inh | PABP FP inh | eIF4H inh | BSA probe FL | TCR-CD3 conf
Cc1ccccc1NC(=O)NNC(=O)c1ccc2ccccc2c1O | 12 | x | 43* | i | -11 | -8 | 33*
O=C(NNC(=S)NC(=O)c1cccc([N+](=O)[O-])c1)c1ccc(O)cc1 | 29 | x | 20* | i | 12 | -2 | 34*
COC(=O)c1cc(S(=O)(=O)NCC2CCN(C(=O)C(=O)c3cc4ccccc4o3)CC2)cs1 | x | x | -5 | x | x | x | x
O=C(Nc1ccc2ccccc2c1)c1cn(-c2ccccc2)nc1-c1cccs1 | -11 | -20 | 89* | i | -10 | 18 | 38*
CN(C)c1ccc(O)c2c1CC1CC3[C@@H](N(C)C)C(=O)C(C(N)=O)=C(O)[C@]3(O)C(=O)C1=C2O (stereo not given in full) | 7 | 12 | 46* | i | 111 | -7 | 27*
S=c1[nH]nc(-c2cc(-c3ccccn3)nc3ccccc23)o1 | -69 | -3 | 33* | i | 8 | -3 | 7
O=C(CCCN=C1NS(=O)(=O)c2ccccc21)OCC(=O)c1ccccc1 | -27 | x | -2 | x | x | x | x
COC(=O)N1C[C@H](OC(=S)Nc2ccc(OC)cc2OC)[C@H]2C[C@@H]1c1ccccc1O2 | x | x | -1 | x | x | x | x
CCc1ccc(NC(=O)NNC(=O)c2ccc3ccccc3c2O)cc1 | -4 | x | 22* | i | -5 | 6 | 29*
O=C(NNC(=S)NC(=O)c1cccc([N+](=O)[O-])c1)c1ccc(Br)cc1 | 26 | x | 20* | i | 3 | -7 | 17
COC(=O)c1sccc1NC(=O)Nc1ccc(Cl)c(Cl)c1 | 10 | -6 | 34* | i | -2 | 3 | 7
C[C@@H]1CN([C@H](C)CO)C(=O)c2cc(NC(=O)Nc3ccc(C(F)(F)F)cc3)ccc2O[C@H]1CN(C)S(=O)(=O)c1ccccc1 | 3 | x | 30* | x | x | -2 | 15
Cc1cc(C)c2c(N)c(C(=O)NN)sc2n1 | -107 | 7 | 38* | i | 11 | -8 | 29*
COc1ccc(C2C(C#N)=C(N)Oc3n[nH]c(C)c32)cc1Cn1nc(C)c([N+](=O)[O-])c1C (stereo not given) | -6 | -10 | 4 | i | 1 | x | x
CCOC(=O)C1CCCN(C(=O)C2COc3ccccc3O2)C1 (stereo not given) | 8 | x | 28* | x | x | -1 | -5
Cc1cc(N2CCN(C(=O)OC(C)(C)C)C[C@H]2C)ccc1N1C[C@@H](C)O[C@@H](C)C1 | x | x | 0 | x | x | x | x
COCCN1CN(S(=O)(=O)c2cccc(Cl)c2)c2nc3ccccc3nc21 | 8 | x | 2 | i | -21 | x | x
Nc1nonc1C(=O)N/N=C/c1cc(Br)ccc1O | x | -5 | 23* | i | 12 | -8 | 20*
COc1ccc(-c2cn3cc(C(=O)NN)ccc3n2)cc1 | -1 | -12 | 21* | i | -10 | 0 | -2
COc1cc(OC)c(N(C)S(=O)(=O)c2cccc(C(=O)Nc3nnc(C4CC4)s3)c2)cc1Cl | -13 | -7 | 21* | i | -6 | 7 | 4
Cc1oc2cc(O)ccc2c(=O)c1-c1nncn1-c1ccccc1 | 65 | 0 | 25* | u | u | 27* | 23*
O=C(O)/C=C/C(=O)Nc1ccc(C(=O)c2ccccc2)cc1 | 14 | -5 | 1 | i | 2 | x | x
COc1ccc(CN2C(=O)CSCC2(C)C(=O)Nc2ccc3c(c2)OCCO3)cc1 (stereo not given) | x | x | 2 | x | x | x | x
CN=c1scc(C)n1/N=C/c1ccc(O)c(O)c1O | 20 | 5 | 53* | i | 95 | -16 | 65*
CC1=CC(O)(c2ccccn2)P(=O)(c2ccccc2)C=C1C (stereo not given) | x | x | -6 | x | x | x | x
SMILES | MLLE-PAM2 inh | RBBP9 inh | TCR-CD3 inh | PABP FP inh | eIF4H inh | BSA probe FL | TCR-CD3 conf
COC(=O)[C@]12C[C@H](CC(=O)NCc3ccc(OC)c(OC)c3)C(=O)N(CCC3=CCCCC3)C1=C[C@H](COCc1ccccc1)O[C@@H]2C | x | x | 6 | x | x | x | x
COC(=O)C1=C(C)N(C)C(=NCc2cc(OC)c(OC)c(OC)c2)NC1c1ccc(Cl)cc1 (stereo not given) | x | x | 4 | x | x | x | x
Cc1[nH]nc2c1C(c1ccccc1)N(Cc1ccccc1)C2=O (stereo not given) | x | x | 1 | x | x | x | x
CC1=C(C(=O)N2CCCCCC2)CC(CC(=O)NCCCCc2ccccc2)C(=O)N1CCC1=CCCCC1 (stereo not given) | x | x | 10 | x | x | x | x
CCC(C)(C)n1nnnc1C(C(C)C)N(Cc1cccnc1)Cc1ccco1 (stereo not given) | -10 | -6 | 3 | i | -4 | x | x
Cc1ccc(C(=O)N/C(=C/c2ccco2)C(=O)N2CCCCC2)cc1 | -12 | x | -7 | i | 0 | x | x
COc1ccc(C(=O)NCC(c2ccc3c(c2)OCO3)N2CCN(c3ccc(OC)cc3)CC2)cc1 (stereo not given) | 1 | x | 24* | x | x | 6 | 5
C#CCOCCOCCOCCNc1nc(N2CCN(C(=O)[C@H]([C@@H](C)CC)n3cc([C@@H](N)CO)nn3)CC2)nc(N2CCN(C(=O)[C@H]([C@@H](C)CC)n3cc([C@@H](N)CO)nn3)CC2)n1 | x | x | x | i | -1 | x | x
Cn1c(=O)cc2c3c(c(N4CCCCC4)ccc31)C(=O)c1ccccc1-2 | 113 | 10 | 58* | u | u | 93* | 55*
C/C(=N\NC(=O)c1nnn(-c2nonc2N)c1-c1ccccc1)c1ccccc1O | 17 | x | 49* | i | 16 | -7 | 30*
O=C(Nc1cccc(NC(=O)c2ccc(-c3ccc(Br)cc3)o2)c1)c1ccco1 | 7 | -11 | 56* | i | 12 | 24* | 44*
O=C1C=C(NCCc2cc(Br)c(O)c(Br)c2)C(=O)c2ncccc21 | 23 | x | 26* | x | x | -6 | 25*
CSc1ccc(Oc2cccc3c2S(=O)(=O)N(C2CC2)C[C@@H](COCc2ccccc2)O3)cc1C | x | x | 10 | x | x | x | x
CN(C)C(C(=O)Nc1cc(Cl)cc(Cl)c1)c1ccccc1 (stereo not given) | -2 | -4 | 135* | i | 1 | 3 | 0
COc1ccc(NC(=O)Nc2ccc3c(c2)C(=O)N([C@H](C)CO)C[C@H](C)[C@@H](CN(C)S(=O)(=O)c2ccc(OC)cc2)O3)cc1 | 2 | x | 1 | x | x | x | x
O=C(Cc1ccc(NC(=O)C2CCN(C(=O)CCc3ccccc3)CC2)cc1)Nc1cccc(C(=O)N2CCCC2)c1 | x | x | -4 | x | x | x | x
COc1ccc(/C=C(\C#N)c2nc3ccc(C)cc3[nH]2)cc1Oc1ccc(C(F)(F)F)cc1[N+](=O)[O-] | -9 | -4 | -3 | i | 45 | x | x
COc1cc(NS(=O)(=O)c2ccc(NC(=S)NC(=O)c3ccco3)cc2)nc(OC)n1 | 38 | 1 | 6 | i | -2 | x | x
c1coc(-c2nnc(-c3ccco3)nn2)c1 | 38* | x | 28* | + | 99* | -10 | 16
O=C(O)/C=C/C(=O)Nc1ccc(O)cc1 | 17 | 9 | 20* | i | -7 | 4 | 7
O=C(NNC(=O)c1ccccc1O)c1ccc(Cl)c(S(=O)(=O)N2CCc3ccccc32)c1 | -11 | x | 28* | x | x | -6 | 16
O=C(Cc1cccs1)N/N=C/c1ccco1 | -6 | -5 | 6 | i | 3 | x | x
COc1ccc(C2OC34CCCCC3C(C#N)(C#N)C2(C#N)C(=N)O4)cc1 (stereo not given) | 80 | -4 | 27* | u | u | 65* | 44*
CC(C)c1nnc(NC(=O)c2cccc(-n3cnnn3)c2)s1 | -10 | -4 | 3 | i | -1 | x | x
COC(=O)[C@@H](N[C@H](/C=C/c1ccccc1)[C@@H](O)Cc1ccccc1)c1ccccc1 | x | x | -4 | x | x | x | x
